Measured values of several laboratories.
Lines come from different studies, so protocols differ.
IDE: Insulin-degrading enzyme (IDE, Homo sapiens, UniProt P14735)
Tumor necrosis factor receptor superfamily member 9: Tumor necrosis factor receptor superfamily member 9 (Homo sapiens, UniProt Q07011)
STK4: Serine/threonine-protein kinase 4 (STK4, Homo sapiens, UniProt Q13043)

| Structure (SMILES) | target | read-out | action | method | notes | endpoint | value |
| --- | --- | --- | --- | --- | --- | --- | --- |
| Cc1cc2nc3c(=O)[nH]c(=O)nc-3n(C[C@H](O)[C@H](O)[C@H](O)COP(=O)(O)OP(=O)(O)OC[C@H]3O[C@@H](n4cnc5c(N)ncnc54)[C@H](O)[C@@H]3O)c2cc1C | Heat shock protein beta-1 (HSPB1, Homo sapiens, UniProt P04792) | binding | – | – | lysate | Kd | 0.159 µM |
| c1cncc(-c2cccc(Nc3nccc(NC4CCCCC4)n3)c2)c1 | Macrophage colony-stimulating factor 1 receptor (CSF1R, Homo sapiens, UniProt P07333) | binding | – | competition with immobilised ligand | – | Kd | 0.59 µM |
| CNC(=O)c1cc2c(Oc3ccc(NC(=O)C4(C(=O)Nc5ccc(F)cc5)CC4)cc3)ccnc2cc1OC | Hepatocyte growth factor receptor (MET, Homo sapiens, UniProt P08581, Y1230D) | enzyme activity | inhibitor | radiometric | – | IC50 | 0.009 µM |
| COC(=O)[C@H](Cc1c[nH]cn1)NC(=O)CN(CCCCc1ccccc1)CC(=O)O | IDE | enzyme activity | inhibitor | fluorescence | – | IC50 | 0.6 µM |
| CCCC[C@@H]1NC(=O)[C@H](Cc2ccc(O)cc2)NC(=O)[C@@H]2CCCN2C(=O)[C@H](CC(=O)O)NC(=O)[C@H](C)NC(=O)[C@H](Cc2ccccc2)NC(=O)[C@@H]2CSCCC(=O)N3CN(CN(C3)C(=O)CCSC[C@@H](C(=O)N[C@@H](C)C(N)=O)NC1=O)C(=O)CCSC[C@H](NC(C)=O)C(=O)N[C@@H](CC(C)(C)C)C(=O)N1CCC[C@H]1C(=O)N[C@@H](CCC(=O)O)C(=O)N[C@H](CCCCNC(=O)CCc1cn(CC(=O)N[C@H]3CSCCC(=O)N4CN5CN(C4)C(=O)CCSC[C@H](NC(=O)[C@@H](CC(=O)O)NC(=O)[C@H](Cc4cccc6ccccc46)NC(=O)[C@@H]4CCCN4C3=O)C(=O)N[C@@H](CCSC)C(=O)N[C@@H](CCCCNC(=N)N)C(=O)N[C@@H](CC(=O)O)C(=O)N[C@@H](Cc3c[nH]c4ccccc34)C(=O)N[C@@H](CO)C(=O)N[C@@H]([C@@H](C)O)C(=O)N3CCC[C@H]3C(=O)N3C[C@H](O)C[C@H]3C(=O)N[C@@H](Cc3c[nH]c4ccccc34)C(=O)N[C@H](C(N)=O)CSCCC5=O)nn1)C(=O)N1CCC[C@H]1C(=O)N[C@@H](Cc1ccc(O)cc1)C(=O)N2 | Tumor necrosis factor receptor superfamily member 9 | binding | – | SPR | – | Kd | 0.009 µM |
| Cc1ccc(C)c(OCCCC(C)(C)C(=O)O)c1 | Peroxisome proliferator-activated receptor alpha (PPARA, Homo sapiens, UniProt Q07869) | reporter gene | agonist | luciferase | – | EC50 | 58 µM |
| CCCC[C@@H]1NC(=O)[C@H](Cc2ccc(O)cc2)NC(=O)[C@@H]2CCCN2C(=O)[C@H](CC(=O)O)NC(=O)[C@H](C)NC(=O)[C@H](Cc2ccccc2)NC(=O)[C@@H]2CSCCC(=O)N3CN(CN(C3)C(=O)CCSC[C@@H](C(=O)N[C@@H](C)C(N)=O)NC1=O)C(=O)CCSC[C@H](NC(C)=O)C(=O)N[C@@H](CC(C)(C)C)C(=O)N1CCC[C@H]1C(=O)N[C@@H](CCC(=O)O)C(=O)N[C@H](CCCCNC(=O)CCc1cn(CCOCCOCCOCCOCCOCCC(=O)N[C@H]3CSCCC(=O)N4CN5CN(C4)C(=O)CCSC[C@H](NC(=O)[C@@H](CC(=O)O)NC(=O)[C@H](Cc4cccc6ccccc46)NC(=O)[C@@H]4CCCN4C3=O)C(=O)N[C@@H](CCSC)C(=O)N[C@@H](CCCCNC(=N)N)C(=O)N[C@@H](CC(=O)O)C(=O)N[C@@H](Cc3c[nH]c4ccccc34)C(=O)N[C@@H](CO)C(=O)N[C@@H]([C@@H](C)O)C(=O)N3CCC[C@H]3C(=O)N3C[C@H](O)C[C@H]3C(=O)N[C@@H](Cc3c[nH]c4ccccc34)C(=O)N[C@H](C(N)=O)CSCCC5=O)nn1)C(=O)N1CCC[C@H]1C(=O)N[C@@H](Cc1ccc(O)cc1)C(=O)N2 | Tumor necrosis factor receptor superfamily member 9 | binding | – | SPR | – | Kd | 0.0034 µM |
| COC(=O)[C@H](Cc1c[nH]cn1)NC(=O)CN(CC(=O)O)Cc1ccc(F)cc1 | IDE | enzyme activity | inhibitor | fluorescence | – | IC50 | 2.5 µM |
| CCCC[C@@H]1NC(=O)[C@H](Cc2ccc(O)cc2)NC(=O)[C@@H]2CCCN2C(=O)[C@H](CC(=O)O)NC(=O)[C@H](C)NC(=O)[C@H](Cc2ccccc2)NC(=O)[C@@H]2CSCCC(=O)N3CN(CN(C3)C(=O)CCSC[C@@H](C(=O)N[C@@H](C)C(N)=O)NC1=O)C(=O)CCSC[C@H](NC(C)=O)C(=O)N[C@@H](CC(C)(C)C)C(=O)N1CCC[C@H]1C(=O)N[C@@H](CCCCNC(=O)CCc1cn(CC(=O)N[C@H]3CSCCC(=O)N4CN5CN(C4)C(=O)CCSC[C@H](NC(=O)[C@@H](CC(=O)O)NC(=O)[C@H](Cc4cccc6ccccc46)NC(=O)[C@@H]4CCCN4C3=O)C(=O)N[C@@H](CCSC)C(=O)N[C@@H](CCCCNC(=N)N)C(=O)N[C@@H](CC(=O)O)C(=O)N[C@@H](Cc3c[nH]c4ccccc34)C(=O)N[C@@H](CO)C(=O)N[C@@H]([C@@H](C)O)C(=O)N3CCC[C@H]3C(=O)N3C[C@H](O)C[C@H]3C(=O)N[C@@H](Cc3c[nH]c4ccccc34)C(=O)N[C@H](C(N)=O)CSCCC5=O)nn1)C(=O)N[C@H](C)C(=O)N1CCC[C@H]1C(=O)N[C@@H](Cc1ccc(O)cc1)C(=O)N2 | Tumor necrosis factor receptor superfamily member 9 | binding | – | SPR | – | Kd | 0.012 µM |
| Cc1cnc(-c2ccc(-c3ccc(NC(=O)Nc4c(F)cc(F)cc4F)cc3F)c3c2C(=O)NC3)[nH]1 | STK4 | binding | – | competition with immobilised ligand | – | Kd | 0.0013 µM |
| COC(=O)[C@H](Cc1c[nH]cn1)NC(=O)CN(CC(=O)NO)Cc1ccccc1 | IDE | enzyme activity | inhibitor | fluorescence | – | IC50 | 3.2 µM |
| CN1CCN(c2ccc(Nc3ncc4cc(C#N)c(=O)n(C5CCCC5)c4n3)cc2)CC1 | STK4 | enzyme activity | inhibitor | – | – | IC50 | 7.07 µM |
| O=C(O)CN(CC(=O)N[C@H](CO)Cc1c[nH]cn1)Cc1ccccc1 | IDE | enzyme activity | inhibitor | fluorescence | – | IC50 | 4.1 µM |
| CC#CC(=O)N1CC[C@@H](n2cc(-c3ccc(Oc4c(F)cccc4F)cc3)c3c(N)n[nH]c(=O)c32)C1 | Tyrosine-protein kinase JAK3 (JAK3, Homo sapiens, UniProt P52333) | binding | – | competition with immobilised ligand | – | Kd | > 3 µM |
| COC(=O)[C@H](Cc1c[nH]cn1)NC(=O)CN(CCCc1ccccc1)CC(=O)O | IDE | enzyme activity | inhibitor | fluorescence | – | IC50 | 1 µM |
| CC(C)C[C@H](NC(=O)[C@H](Cc1ccccc1)NC(=O)[C@H](Cc1ccc(O)cc1)NC(=O)CNC(=O)[C@H](CCCNC(=N)N)NC(=O)[C@H](CO)NC(=O)[C@H](CCC(N)=O)NC(=O)[C@H](CO)NC(=O)[C@H](C)NC(=O)[C@H](Cc1ccccc1)NC(=O)[C@@H]1CCCN1C(=O)[C@H](CO)NC(=O)[C@H](CCC(N)=O)NC(=O)[C@H](Cc1ccccc1)NC(=O)[C@H](CCC(=O)O)NC(=O)[C@H](CCC(=O)O)NC(=O)[C@H](CC(=O)O)NC(=O)[C@@H](NC(=O)[C@H](CCCNC(=N)N)NC(=O)[C@@H](N)Cc1ccccc1)C(C)C)C(=O)N[C@@H](Cc1ccccc1)C(=O)N[C@@H](CCCNC(=N)N)C(=O)N1CCC[C@H]1C(=O)N[C@@H](CCCNC(=N)N)C(=O)N[C@@H](CC(N)=O)C(N)=O | Neuromedin-U receptor 2 (NMUR2, Homo sapiens, UniProt Q9GZQ4) | inositol phosphate | agonist | TR-FRET | – | EC50 | 0.00017 µM |
